Results gathered from unrelated publications.
Lines come from different studies, so protocols differ.
Target: G protein-coupled receptor kinase 4 (GRK4, Homo sapiens, UniProt P32298)

CN(CCCC(F)(F)F)c1nccc(-c2cnn3ncccc23)n1
remaining binding (binding; 1 µM): 100%

CCCOc1ccc([C@@H]2[C@@H](C(=O)O)[C@H](c3ccc4c(c3)OCO4)CN2CC(=O)Nc2c(CC)cccc2CC)cc1
remaining binding (cell-free assay; competition with immobilised ligand; 1 µM): 100%

CC1CCCN1c1nccc(-c2cnn3ncccc23)n1 (stereo not drawn)
remaining binding (binding; 1 µM): 75%

O=C(NCCCN1CCOCC1)c1ccc(Nc2nccc(-c3cc4ccccc4s3)n2)cc1
remaining binding (binding; competition with immobilised ligand; 1 µM): 1.4%

FC(F)(F)Oc1cccc(-c2cnc3ccc(-c4ccncc4)nn23)c1
remaining binding (cell-free assay; competition with immobilised ligand; 5 µM): 43%

Nc1cnc(N2CCc3cc(S(=O)(=O)Nc4c(F)cc(Cl)cc4F)cc(N4CCCC4=O)c32)nc1
remaining binding (cell-free assay; competition with immobilised ligand; 1 µM): 100%

COc1ncc2cc3ccccc3nc2c1C#N
remaining binding (cell-free assay; competition with immobilised ligand; 5 µM): 99%

CN(C)c1nccc(-c2cnn3ncccc23)n1
remaining binding (binding; 1 µM): 100%

Cc1cnc(Nc2ccc(C(=O)N3CCC(N4CCCC4)CC3)cc2)nc1-c1cc2ccccc2s1
remaining binding (binding; competition with immobilised ligand; 1 µM): 41%

O=C(Nc1c[nH]nc1C(=O)NC1CCNCC1)c1cc(F)cc(F)c1
remaining binding (binding; competition with immobilised ligand; 1 µM): 100%

C[C@@H]1CCN(c2nccc(-c3cnn4ncccc34)n2)C1
remaining binding (binding; 1 µM): 56%

O=C(NCCCC1CCCCC1)c1ccc(CNC(=O)c2cnn(-c3ccccc3)c2C(F)(F)F)cc1
remaining binding (cell-free assay; competition with immobilised ligand; 0.1 µM): 100%

O=C(c1ccc(Nc2nccc(-c3cc4ccccc4s3)n2)cc1)N1CCC(N2CCCC2)CC1
remaining binding (binding; competition with immobilised ligand; 1 µM): 0.4%

CN(C)c1ncc(F)c(-c2cnn3ncccc23)n1
remaining binding (binding; 1 µM): 100%

c1cncc(-c2cccc(Nc3nccc(NC4CCCCC4)n3)c2)c1
remaining binding (binding; competition with immobilised ligand; 10 µM): 56%

C[C@@]1(Cc2ccc(C#N)cc2)C(=O)N(c2cc(Cl)cc(Cl)c2)c2ncc(C(=O)NC3(c4nc(C5CCC5)no4)CC3)n21
remaining binding (cell-free assay; competition with immobilised ligand; 1 µM): 100%

C=CC(=O)N1CCC(C(=O)NCC(=O)N2CCN(c3nc(-c4cnc(N)nc4C(F)F)nc(N4CCOCC4)n3)CC2)CC1
remaining binding (binding; competition with immobilised ligand; 1 µM): 100%

COc1cccc(CNC(=O)c2nc3scc(COCc4ccc(C(=O)O)cc4)c3c(=O)[nH]2)c1
remaining binding (cell-free assay; competition with immobilised ligand; 1 µM): 72.1%

c1cnn2ncc(-c3ccnc(N4CCC45COC5)n3)c2c1
remaining binding (binding; 1 µM): 81%

N#CC1(c2ccccn2)CCN(Cc2cc(C(=O)N3CCCC3)c(=O)n3ccccc23)CC1
remaining binding (cell-free assay; competition with immobilised ligand; 1 µM): 86%

COc1cnc(Nc2cccc(S(N)(=O)=O)c2)nc1N1CCN(c2ccccc2)CC1
remaining binding (binding; competition with immobilised ligand; 1 µM): 100%
